Measurements from ChEMBL document CHEMBL1127790, “Photodynamic antitumor agents: beta-methoxyethyl groups give access to functionalized porphycenes and enhance cellular uptake and activity” (J Med Chem, 1994).
Blank lines part the entries; values can stand above or below the compound they belong to.

Legend:
Mus musculus [1] = species: Mus musculus; assay: Tested for Photodynamic activity of Sensitizers for cultivated SSK2 cells; type: ADME, cell-based; settings: read-out: LD50 (the source's name)
Outline: (§1)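 SSK2 murine fibrosarcoma cells (C3H origin), 3 × 10^5 cells/dish after 18 h attachment, incubated 4 h at 37 °C/5% CO2 with sensitizer in DPPC liposomes (DPPC/sensitizer 100:1) diluted in MEM. Cells washed, irradiated in PBS with laser light at 20 mW/cm2 for 250 s (5 J/cm2), then kept 18 h in MEM/10% FCS. Viability by trypan blue exclusion, as percent of MEM-only controls, ≥5 dishes per point. LD50 in incubation medium by probit analysis.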

[2] = (§2) Tested for Photodynamic activity of Sensitizers, lethal dose concentration in incubation media as obtained by probit analysis of SSK3 fibrosarcoma cells; type: ADME; settings: Mus musculus, light or radiation study; read-out: LD50 (the source's name); outline: as §1
[3] = Cellular uptake kinetics of Porphycenes saturation cell level (cs); type: ADME
Outline: (§3)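 Murine fibrosarcoma cells (SSK2, C3H mouse-derived; MEM/5% FCS, 37 °C, 5% CO2), 2.5 × 10^5 plated and grown 18 h. Then 2 µM porphycene in DOPC liposomes diluted in MEM, incubated at 37 °C for varying times. Cells washed, trypsinized, counted, pelleted. Extraction with methanol then acetonitrile containing diphenylanthracene internal standard. Fluorescence read at ex 370 nm against calibration plots. Saturation level from monoexponential fit.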

Mus musculus [4] = species: Mus musculus; assay: Cellular uptake kinetics of Porphycenes saturation cell level (cs) in SSK3 murine fibrosarcoma cells; type: ADME; outline: as §3
Mus musculus [5] = species: Mus musculus; assay: Tested for phototoxic activity of compound on SSK2 cultivated murine fibrosarcoma cells; type: ADME, cell-based; settings: light or radiation study, read-out: LD50 (the source's name); outline: as §1
Mus musculus [6] = species: Mus musculus; assay: Cellular uptake kinetics of Porphycenes saturation cell level (cs)in SSK2 murine fibrosarcoma cells; type: ADME; outline: as §3
Mus musculus [7] = species: Mus musculus; assay: Cellular uptake kinetics of Porphycenes saturation cell level (cs) in SSK2 murine fibrosarcoma cells; type: ADME; outline: as §3
Mus musculus [8] = species: Mus musculus; assay: Tested for phototoxic activity of compound on SSK3 cultivated murine fibrosarcoma cells; type: ADME, cell-based; settings: light or radiation study, read-out: LD50 (the source's name)
Mus musculus [9] = species: Mus musculus; assay: as §2; type: ADME, cell-based; settings: in vivo, read-out: LD50 (the source's name); outline: as §1

Structure (SMILES): COCCC1=Cc2nc1ccc1[nH]c(c3nc(ccc4[nH]c2cc4CCOC)C(CCOC)=C3)c2c(C(=O)OC)c(C(=O)O)ccc12
CC50 (Mus musculus [1]): 130 nM | CC50 [2]: 13 nM | Cell saturation [3]: 7.3 pM (10e5*cells)-1

Cell saturation (Mus musculus [4]): 14 pM (10e5*cells)-1
Structure (SMILES): CCCC1=Cc2nc1ccc1[nH]c(cc1CCOC)c1nc(ccc3[nH]c2cc3CCC)C(CCOC)=C1

Structure (SMILES): COCCC1=Cc2nc1ccc1[nH]c(cc1CCOC)c1nc(ccc3[nH]c2cc3CCOC)C(CCOC)=C1
CC50 (Mus musculus [5]): 8.5 nM | Cell saturation (Mus musculus [6]): 9.3 pM (10e5·cells)-1

Structure (SMILES): CCCC1=Cc2nc1ccc1[nH]c(cc1CCO)c1nc(ccc3[nH]c2cc3CCC)C(CCO)=C1
Cell saturation (Mus musculus [4]): 26 pM (10e5*cells)-1

Structure (SMILES): CCCC1=Cc2nc1ccc1[nH]c(cc1CCC)c1nc(c(OC(C)=O)cc3[nH]c2cc3CCC)C(CCC)=C1
CC50 (Mus musculus [5]): 110 nM | Cell saturation (Mus musculus [7]): 1.2 pM (10e5*cells)-1

Structure (SMILES): COCCC1=Cc2nc1ccc1[nH]c(cc1CCOC)c1nc(ccc3[nH]c2cc3CCOC)C(CCO)=C1
CC50 (Mus musculus [5]): 90 nM | CC50 (Mus musculus [8]): 9.1 nM | Cell saturation [3]: 9.3 pM (10e5*cells)-1

Structure (SMILES): C=CC1=C(C)c2cc3[nH]c(cc4nc(cc5[nH]c(cc1n2)c(C)c5CCC(=O)O)C(CCC(=O)O)=C4C)c(C)c3C=C [PROTOPORPHYRIN DISODIUM]
CC50 (Mus musculus [1]): 19000 nM | CC50 (Mus musculus [9]): 1900 nM

Structure (SMILES): CCCC1=Cc2nc1ccc1[nH]c(cc1CCC)c1nc(ccc3[nH]c2cc3CCC)C(CCC)=C1
Cell saturation (Mus musculus [7]): 1.5 pM (10e5*cells)-1
